Data from ChEMBL document CHEMBL4513216, “Probing the Open Global Health Chemical Diversity Library for Multistage-Active Starting Points for Next-Generation Antimalarials” (ACS Infect Dis, 2020).

Assay: Toxicity liver stage against HepG2, at 10uM
Format: cell-based
Parameters: test concentration 10 uM, cell line HepG2-A16-CD81EGFP
Settings: human, HepG2-A16-CD81EGFP cells; read-out: INHIBITION
How it was run: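 Uninfected HepG2-A16-CD81EGFP cells, 3 × 10^3 per well, 1536-well, plated on prespotted compound at 10 μM final, parasite-free screening media added to match infected plates; puromycin 10 μM positive, DMSO 0.5% negative; run in parallel with 48 h PbLuc assay at 37 °C, 5% CO2; viability by CellTiter-Glo luminescence, normalized to controls.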

| Structure (SMILES) | cytotoxicity at 10 µM |
| --- | --- |
| O=C(NCc1cccnc1)c1cn(CCc2ccccc2)nn1 | 4.39% |
| Cc1c(C)n2c(SCC(=O)N3CCCCCC3)nnc2[nH]c1=O | 0.0868% |
| Cc1cc2nc(CN(C)c3ccccc3)cc(=O)n2o1 | 0.719% |
| Cc1cccc2c1nc1n2[C@@H](CNC(=O)CCC(=O)O)COC1 | -4.83% |
| O=C(C1CC1)N1C[C@@H](F)[C@@H](OCc2nc3ccccc3o2)C1 | -1.94% |
| CC(C)NC(=O)NC[C@H]1C[C@@H]2CCN1C[C@@H]2CN(C)c1ccccc1 | 1.95% |
| Cc1ccc2cccc(Oc3nc(C)c(C(=O)O)s3)c2n1 | 6.39% |
| CC(C)CC1SCC(=O)Nc2c1cnn2-c1ccccc1F (stereo not given) | -8.62% |
| Cc1c(C2SCC(=O)Nc3c2c(O)nn3C(C)C)cnn1C (stereo not given) | 2.39% |
| CCN1CCCC1CNC(=O)Cc1c(C)n[nH]c1-c1ccc(OC)cc1 (stereo not given) | -3.72% |
| CC(C)N1CCC(c2ccnc3c(C(=O)N4CCOCC4)ncn23)CC1 | -5.89% |
| O=C1CCCN1Cc1nnn2c1CN(c1ncccn1)CCC2 | -0.0499% |
| CN(C)C(=O)N1CCc2c(nnn2C)C1COCC1CC1 (stereo not given) | 12.6% |
| Cc1noc([C@H]2COC[C@H]3CN(C(=O)Cc4ccccc4F)C[C@H]32)n1 | -8.52% |
| CN(C)C(=O)C1OC2(CCN(C(=O)c3ccco3)CC2)c2ccccc21 (stereo not given) | 4.93% |
| O=c1cc(Cn2cncn2)nc2n1CCCN(Cc1ccsc1)C2 | -0.123% |
| O=C(c1cscn1)N1C[C@@H]2C[C@@H](c3nnc(C4CC4)o3)O[C@@H]2C1 | -16.9% |
| Cc1nc2c(N3CCN(CCO)CC3)nc(N)nc2n1C | -10.8% |
| CCn1nc(C)c2ncnc(NCCCn3ccnc3)c21 | 10.3% |
| COc1cc(-c2n[nH]c(CC#N)n2)cc(OC)c1OC | -175% |
| CCc1nnc(Nc2cc(C)nc(C3CN(C(=O)C(C)C)CCO3)c2)s1 (stereo not given) | 7.25% |
| COCCN1CCCC(c2nccnc2-c2cccc(Cl)c2)C1 (stereo not given) | 3.99% |

| Structure (SMILES) | cytotoxicity at 10 µM |
| --- | --- |
| Cn1nccc1-c1cccc(CC2CCN(S(C)(=O)=O)C2)n1 (stereo not given) | 4.54% |
| CCCN(CCO)S(=O)(=O)c1ccc2[nH]c(=O)[nH]c2c1 | -0.24% |
| CN(C)S(=O)(=O)N1CCOC(c2cccc(-c3cncnc3)n2)C1 (stereo not given) | 3.71% |
| CNC(=O)C1(Cc2cc(C(C)C)no2)CCN(Cc2cccnc2)C1 (stereo not given) | 4.61% |
| CS(=O)(=O)N1CCCC(Cc2ccnc(Nc3ccccn3)c2)C1 (stereo not given) | 5.46% |
| Cc1cc(C2CCCN(S(=O)(=O)c3cn(C)cn3)C2)ccn1 (stereo not given) | 3.42% |
| O=C(O)c1ccccc1-n1cnc(CN2CCc3ccccc3C2)c1 | 13.6% |
| CN(C)Cc1ccccc1Cn1cncc1-c1cnn(C)c1 | 6.16% |
| CCn1cc(C(=O)NCCc2nc(-c3ccc(C)cc3)n[nH]2)c(C)n1 | 9.03% |
| Cc1cc(C)nc(C2CCCN2C(=O)c2cnco2)n1 (stereo not given) | -1.45% |
| CN1CCCC(c2cccc(CCC(=O)NCC3(C)COC3)n2)C1 (stereo not given) | -8.24% |
| CNc1ncccc1CN1CCCCC1c1cc(C)n2ccnc2n1 (stereo not given) | -2.17% |
| COc1cc(OC)cc(-c2cc(N)on2)c1 | 7.79% |
| Fc1ccc(-c2noc(C3COCCO3)n2)cc1F (stereo not given) | -1.21% |
| COC(=O)N1CCCN(Cn2nc(C)c(Br)c2C)CC1 | 8.38% |
| Cc1noc(CNc2ccccc2CC(=O)N(C)C)n1 | 2.69% |
| Fc1cccc2c1CCC2NCc1cnc(N2CCOCC2)nc1 (stereo not given) | 5.42% |
| CC(C)c1ccc(O)c(C(=O)NCc2cc[nH]n2)c1 | -1.49% |
| CC(C(=O)Nc1cnn(CC(N)=O)c1)c1ccc(Cl)s1 (stereo not given) | 10.9% |
| CC(C)N(C)S(=O)(=O)N(C)Cc1cnn(C)c1 | 7.2% |
| Cc1cc(C(=O)Nc2ccc3c(ccn3CCN3CCOCC3)c2)on1 | 4.29% |
| CC1CCC(NC(=O)CNC2(c3ccc(Br)cc3)CCOCC2)CC1 (stereo not given) | 3.46% |

| Structure (SMILES) | cytotoxicity at 10 µM |
| --- | --- |
| CCCN(C)C(=O)Nc1ccc(C(=O)NCCC(=O)OC)cc1 | 6.62% |
| Cc1cnn(CC2CCCN2CC(=O)Nc2nncs2)c1 (stereo not given) | -2.03% |
| Cc1ccc(-c2nc(CN3CCOC(Cn4cncn4)C3)cs2)o1 (stereo not given) | 4.5% |
| COc1cc(C(=O)NS(=O)(=O)c2cncc(Br)c2)ccc1C | -2.45% |
| Cc1ccc(C(=O)NCCCN(C)S(C)(=O)=O)cc1-n1cccc1 | -8.71% |
| Cc1ccc(C(=O)N2CCCC2c2nnc3n2CCCCC3)s1 (stereo not given) | -0.208% |
| Cc1nn(CC(C)C)c(N(C)C)c1CNCCC(=O)NC(C)C | 7.45% |
| Fc1ccc(OCCCN2CC(n3cccn3)C2)cc1 | 2.16% |
| CC(C)NC(=O)CN1CCSC2(CCCCC2)C1 | -13.7% |
| O=C(CC1CCCO1)NCc1ccc(Br)cc1F (stereo not given) | 4.72% |
| CCOCCCC(=O)NC1CCN(C(C)c2ccccc2)CC1 (stereo not given) | 4.05% |
| CCn1c(C)nnc1Sc1nn2cc(C)nc2s1 | -1.99% |
| N#Cc1ccc(OC2CCN(CC(=O)NCC3CCCO3)CC2)cc1 (stereo not given) | 34.8% |
| COCCC1(CNC(=O)NCC2CCC2)CCC1 | -10.1% |
| Cn1nccc1C(=O)NC(C)(C)c1noc(C(C)(C)C)n1 | 8.22% |
| Cc1cc(NC(=O)Cc2ccc3c(c2)OCO3)n(C)n1 | 10.1% |
| Cc1nn(C)cc1CN(C)Cc1cc2c(cc1OC(F)F)OCO2 | -3.53% |
| CSCC(=O)N1CCCC1c1noc(C2CC2)n1 (stereo not given) | 17% |
| NC(=O)CN1CCC(NC(=O)c2ccn(-c3cccc(F)c3)n2)CC1 | 13.4% |
| CC(=O)N1CC[C@H]2N(C)CC[C@@]2(C(=O)Nc2cccnc2)CC1 | -111% |
| Cc1ncncc1-c1ccnc(N)n1 | -7.22% |
| Cc1nccc(N2C[C@@H](CN3CCCC3)[C@@H](CO)C2)n1 | -3% |

| Structure (SMILES) | cytotoxicity at 10 µM |
| --- | --- |
| CC(C)n1ccnc1C1CCN(C(=O)c2ccccn2)CC1 | -2.85% |
| Cc1ncc(C)c(N2CCC(Cc3ccc(Cl)cc3)(C(=O)O)CC2)n1 | -6.28% |
| CCc1nc2ccccc2n1C(CC)C(=O)N(C)Cc1nc(C)c[nH]1 (stereo not given) | -2.53% |
| Cc1nccn1Cc1nnc(C2CCCN(c3ncccc3F)C2)n1C (stereo not given) | -4.93% |
| CCc1ccc(C(=O)N2CC[C@](C)(O)[C@H](C)C2)[nH]1 | 2.27% |
| CCn1cc(-c2cc(C(=O)N3CCOCC3)c3cc(Cl)ccc3n2)cn1 | -1.53% |
| CCn1cc(C(=O)NCCN2CCCc3ccccc32)c(C)n1 | 4.23% |
| Cc1nnc(CNC(=O)CC2CCc3ccccc32)o1 (stereo not given) | 1.58% |
| O=C(NCc1ccc2c(c1)CCCO2)C1CNCCO1 (stereo not given) | -7.49% |
| COCc1noc(CCNc2nc(CC3CC3)nc3c2CCNCC3)n1 | -4.1% |
| CCc1cc(N2CC(N3CCCCC3C)C2)n2nccc2n1 (stereo not given) | -4.85% |
| COCC(=O)N1C[C@H]2CNC[C@@]2(C(=O)NCc2cccc3[nH]ccc23)C1 | 6.65% |
| CCc1cccc(NC(=O)CCC(=O)N(C)Cc2nc(C)c[nH]2)c1 | -1.92% |
| CCCC(C)NCc1cnc(-c2cccc(C)c2)nc1 (stereo not given) | -11.7% |
| CS(=O)(=O)N1CCc2[nH]cnc2C12CCN(C(=O)c1ccccc1)CC2 | -2.66% |
| Cc1nc(-c2ccncc2)ncc1C(C)NC(=O)CN1CCCC1=O (stereo not given) | 1.74% |
| CCCc1nnc(NCCc2noc(C3CCC3)n2)o1 | -8.22% |
| CN1CCC(Oc2ccc(-n3ccnc3-c3nccn3C)cc2)CC1 | -7.41% |
| CN(C)CC(c1ccccc1)N(C)C(=O)c1cccc(NCC(=O)O)c1 (stereo not given) | 3.7% |
| Cc1cc(Cc2ccc(S(=O)(=O)N3CCSCC3)cc2)c(=O)[nH]n1 | -10% |
| Cc1cc(C(=O)N2CCCC(c3nccn3Cc3cscn3)C2)on1 (stereo not given) | -1.32% |
| COc1cccc2c1OCC(C(=O)N1CCC(N3CCOC3=O)CC1)C2 (stereo not given) | -19.7% |

| Structure (SMILES) | cytotoxicity at 10 µM |
| --- | --- |
| CN(C)C(=O)N1CCN(C(=O)C(c2ccccc2F)N(C)C)CC1 (stereo not given) | -0.665% |
| Cc1noc(C(C)N2CCN(CCOCC(F)(F)F)CC2)n1 (stereo not given) | -1.4% |
| Cc1csc(N2CCN(CC(=O)Nc3cc(C)nn3C)CC2C)n1 (stereo not given) | -10.2% |
| Cc1ccc(CC(=O)N2CCc3nnc(N(C)C)cc3C2)s1 | -9.01% |
| COc1ccc(NC(=O)N(CC2CCOC2)C2CC2)cn1 (stereo not given) | -6.95% |
| Cc1cc(C)n(-c2ccc(CNCc3ccc(F)c(F)c3)cn2)n1 | -8.77% |
| Cc1cc(C)n(C2CCCN(C(=O)c3c[nH]c(=O)c(Cl)c3)C2)n1 (stereo not given) | -5.03% |
| CN(Cc1cnn(C)c1)C(=O)NCc1csc(Br)c1 | 0.568% |
| c1cnc(-c2nc(CN3CCC(c4ccn[nH]4)CC3)cs2)nc1 | -2.97% |
| O=C(NCc1ccco1)C1CCCN1Cc1nc(-c2ccco2)no1 (stereo not given) | -6.46% |
| CCc1ncc(C(=O)N2CCOCC2c2c(C)n[nH]c2C)s1 (stereo not given) | -5.61% |
| Cc1noc(C)c1CN(C)C(=O)NC1CCN(c2ncccn2)CC1 | -19.1% |
| CC(C)c1cc(NC(=O)CN2CCc3ccccc3C2)on1 | -4.89% |
| CN(C)CCN1C[C@@H]2CN(C(=O)C3CCOC3)C[C@@H]2C1=O (stereo not given in full) | -5.18% |
| O=C([C@@H]1COC[C@H]2CN(CC3CC3)C[C@H]21)N1CCC(F)CC1 | 9.29% |
| O=C(NCc1ccccn1)[C@]12COC[C@H]1CN(C1CCC1)C2 | -6.82% |
| CN(C)C(=O)COC[C@@]12CCC[C@@H]1CN(C1CCC1)C2 | -1.25% |
| COc1ccc(CN2CC[C@H]3CO[C@H](CNC(=O)N(C)C)[C@H]3C2)cc1 | 1.07% |
| c1cncc(CN2CCCC3(COCCN(c4cnccn4)C3)C2)c1 (stereo not given) | -0.0653% |
| O=C(Nc1cccnc1)[C@@H]1CCO[C@@H]2CCN(Cc3cccnc3)C[C@@H]21 | 4.78% |
| CNc1nc(C(=O)N2C[C@@H]3CC[C@H]2CN(C2CCOCC2)C3)cs1 | 4.84% |
| CS(=O)(=O)N1C[C@H]2CC[C@@H](C1)N(CCC(=O)NCc1ccco1)C2 | -17.9% |
